In ChEMBL document CHEMBL1140709, “Design, synthesis, and biological evaluation of (E)-styrylbenzylsulfones as novel anticancer agents” (J Med Chem, 2008):

Tests used:
Assay type in all cases: functional, cell-based
[1] = Antitumor activity against human H157 cells by trypan blue exclusion assay; settings: NCI-H157
Summary of the method: (§1)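 Tumour cells were grown in DMEM or RPMI with 10% fetal bovine serum and 1 unit/mL penicillin-streptomycin. They were seeded in six-well dishes at 1.0 × 10⁵ cells/mL/well, and compound was added 24 h later over a range of concentrations. After 96 h of exposure, viable cells in duplicate wells were counted by trypan blue exclusion.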

[2] = system: BT-20; test: Antitumor activity against human BT20 cells by trypan blue exclusion assay; summary of the method: as §1
[3] = system: DU-145; test: Antitumor activity against AR-negative human DU145 cells by trypan blue exclusion assay; summary of the method: as §1
[4] = system: DLD-1; test: Antitumor activity against human DLD1 cells by trypan blue exclusion assay; summary of the method: as §1

Row | Structure (SMILES) | IC50 [2] | IC50 [3] | IC50 [4] | IC50 [1]
1 | COc1ccc(CS(=O)(=O)/C=C/c2ccc(Cl)cc2)cc1 | 2 µM | 2.5 µM | 3 µM | 3.5 µM
2 | COc1ccc(CS(=O)(=O)/C=C/c2cc(OC)ccc2OC)cc1 | > 20 µM | > 20 µM | > 20 µM | > 20 µM
3 | COc1cc(OC)c(/C=C/S(=O)(=O)Cc2ccc(OC)c(OC)c2OC)c(OC)c1 | 15 µM | 12.5 µM | 15 µM | 15 µM
4 | COc1ccc(CS(=O)(=O)/C=C/c2ccc(F)cc2)cc1 | 1.5 µM | 1.25 µM | 2 µM | 2.5 µM
5 | COc1ccc(CS(=O)(=O)/C=C/c2cc(OC)c(OC)c(OC)c2)cc1O | 7.5 µM | 5 µM | 10 µM | 10 µM
6 | COc1cc(OC)c(/C=C/S(=O)(=O)Cc2cc(OC)c(OC)c(OC)c2)c(OC)c1 | > 20 µM | > 20 µM | > 20 µM | > 20 µM
7 | COc1ccc(CS(=O)(=O)/C=C/c2ccc(F)cc2OC)cc1 | 15 µM | 10 µM | 15 µM | 20 µM
8 | COc1ccc(/C=C/S(=O)(=O)Cc2ccc(OC)cc2)cc1 | > 20 µM | > 20 µM | > 20 µM | > 20 µM
9 | COc1ccc(CS(=O)(=O)/C=C/c2ccc(F)cc2Cl)cc1 | 2.5 µM | 2 µM | 4 µM | 2.5 µM
10 | COc1ccc(CS(=O)(=O)/C=C/c2c(C)cc(C)cc2C)cc1 | > 20 µM | > 20 µM | > 20 µM | > 20 µM
11 | COc1ccc(CS(=O)(=O)/C=C/c2cc(C)cc(C)c2)cc1 | > 20 µM | > 20 µM | > 20 µM | > 20 µM
12 | COc1ccc(CS(=O)(=O)/C=C/c2ccc(OC)c(OC)c2OC)cc1 | > 20 µM | > 20 µM | > 20 µM | > 20 µM
13 | COc1ccc(CS(=O)(=O)/C=C/c2ccc(C)cc2C)cc1 | 15 µM | 12 µM | 15 µM | 15 µM
14 | COc1ccc(CS(=O)(=O)/C=C/c2ccc([N+](=O)[O-])cc2)cc1 | 5 µM | 7.5 µM | 5 µM | 7.5 µM
15 | COc1ccc(CS(=O)(=O)/C=C/c2c(C)cccc2C)cc1 | > 20 µM | > 20 µM | > 20 µM | > 20 µM
16 | COc1ccc(CS(=O)(=O)/C=C/c2ccccc2OC)cc1 | 5 µM | 3.5 µM | 7.5 µM | 5 µM
17 | COc1ccc(CS(=O)(=O)/C=C/c2ccc(N)cc2)cc1 | > 20 µM | > 20 µM | > 20 µM | > 20 µM

More lines, main results first:

Row | IC50 [2] | IC50 [3] | IC50 [4] | Structure (SMILES) | IC50 [1]
18 | 15 µM | 15 µM | 15 µM | COc1cc(OC)c(/C=C/S(=O)(=O)Cc2ccc([N+](=O)[O-])cc2)c(OC)c1 | 20 µM
19 | > 20 µM | > 20 µM | > 20 µM | COc1ccc(CS(=O)(=O)/C=C/c2ccc(OC)c(OC)c2)cc1 | > 20 µM
20 | > 20 µM | > 20 µM | > 20 µM | COc1ccc(CS(=O)(=O)/C=C/c2c(OC)cc(O)cc2OC)cc1 | > 20 µM
21 | > 20 µM | > 20 µM | > 20 µM | COc1ccc(CS(=O)(=O)/C=C/c2cc(OC)c(OC)cc2OC)cc1 | > 20 µM
22 | 3 µM | 4 µM | 4 µM | COc1cc(OC)c(/C=C/S(=O)(=O)Cc2ccc(OC(F)(F)F)cc2)c(OC)c1 | 6 µM
23 | 0.25 µM | 0.5 µM | 0.5 µM | COc1ccc(CS(=O)(=O)/C=C/c2c(OC)cc(O)cc2OC)cc1O | 0.5 µM
24 | 10 µM | 7.5 µM | 15 µM | COc1cc(OC)c(/C=C/S(=O)(=O)Cc2ccc(Cl)cc2)c(OC)c1 | 15 µM
25 | > 20 µM | > 20 µM | > 20 µM | COc1ccc(CS(=O)(=O)/C=C/c2cc(OC)cc(OC)c2)cc1 | > 20 µM
26 | 0.4 µM | 0.25 µM | 0.7 µM | COc1ccc(CS(=O)(=O)/C=C/c2c(OC)cccc2OC)cc1 | 0.7 µM
27 | 15 µM | 7.5 µM | 20 µM | COc1cc(OC)c(/C=C/S(=O)(=O)Cc2ccc(O)cc2)c(OC)c1 | 20 µM
28 | > 20 µM | > 20 µM | > 20 µM | COc1ccc(CS(=O)(=O)/C=C/c2cc(OC)c(OC)c(OC)c2)cc1 | > 20 µM
29 | 0.75 µM | 0.5 µM | 0.75 µM | COc1ccc(CS(=O)(=O)/C=C/c2c(OC)cc(F)cc2OC)cc1 | 0.5 µM
30 | > 20 µM | > 20 µM | > 20 µM | COc1ccc(CS(=O)(=O)/C=C/c2ccc(OC)cc2OC)cc1 | > 20 µM
31 | 15 µM | 10 µM | 15 µM | COc1cc(OC)c(/C=C/S(=O)(=O)Cc2ccc(C(=O)O)cc2)c(OC)c1 | 17.5 µM
32 | 12.5 µM | 7.5 µM | 20 µM | COc1cc(OC)c(/C=C/S(=O)(=O)Cc2ccc(C#N)cc2)c(OC)c1 | 15 µM
